Measured values from ChEMBL document CHEMBL3351566, “Blood schizontocidal and gametocytocidal activity of 3-hydroxy-N'-arylidenepropanehydrazonamides: a new class of antiplasmodial compounds” (J Med Chem, 2014).

How the values were obtained:
Plasmodium falciparum [1] = assay: Gametocytocidal activity against transgenic Plasmodium falciparum NF54-pfs16-GFP late stage gametocytes at 40 uM after 72 hrs by mitotracker red CM-H2XRos dye based confocal imaging assay; format: functional; settings: NF54, 72 h
Method in brief: (§1)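 Late-stage gametocytes stained with MitoTracker Red, imaged, and scored by viable elongated MTR-positive morphology. % inhibition set relative to a puromycin 100% inhibition control. Compounds in 4% DMSO, top concentration 120 or 40 μM. IC50 from 21 serial dilutions. Mean of two independent experiments, each in duplicate.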

Plasmodium falciparum [2] = assay: Antiplasmodial activity against Plasmodium falciparum Dd2 asexual blood stages after 3 days by HRP2 detection based ELISA method; format: functional, organism-based; settings: Dd2, 72 h
Method in brief: (§2)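 HRP2-based growth inhibition of P. falciparum asexual blood stages, 3D7 (chloroquine-sensitive) or Dd2 (multidrug-resistant). IC50 from 12 serial dilutions. Mean of at least two independent experiments, each run in duplicate.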

Plasmodium falciparum [3] = assay: Antiplasmodial activity against Plasmodium falciparum 3D7 asexual blood stages after 3 days by HRP2 detection based ELISA method; format: functional, organism-based; settings: 3D7, 72 h; method in brief: as §2
[4] = Selectivity index, ratio of IC50 for rat L6 cells to IC50 for Plasmodium falciparum 3D7 asexual blood stages; format: toxicity, cell-based; settings: read-out: Ratio IC50
Method in brief: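 Selectivity index calculated as L6 cytotoxicity IC50 divided by P. falciparum 3D7 IC50, using unrounded cytotoxicity values.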

L6 = assay: Cytotoxicity against rat L6 cells after 72 hrs by alamar blue assay; format: cell-based; settings: L6, 72 h
Mus musculus [5] = assay: Toxicity in Plasmodium berghei infected mouse assessed as changes in general behaviors at 50 mg/kg, po dosed once daily for 4 days on 4, 24, 48 and 72 hrs post infection; format: organism-based; design: dose 50 mg/kg, route oral; settings: in vivo
Method in brief: (§3)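 P. berghei-infected mice (n = 3 per group) received four oral doses at 4, 24, 48 and 72 h post-infection. Vehicle was 70/30 Tween 80/ethanol diluted 10× with water. Mice were watched for acute toxicity signs: death, changes in general behaviour, and changes in physiological activities.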

Mus musculus [6] = assay: Toxicity in Plasmodium berghei infected mouse assessed as changes in physiological activities at 50 mg/kg, po dosed once daily for 4 days on 4, 24, 48 and 72 hrs post infection; format: organism-based; design: dose 50 mg/kg, route oral; settings: in vivo; method in brief: as §3
Plasmodium falciparum [7] = assay: Gametocytocidal activity against transgenic Plasmodium falciparum NF54-pfs16-GFP late stage gametocytes after 72 hrs by mitotracker red CM-H2XRos dye based confocal imaging assay; format: functional, organism-based; settings: NF54, 72 h; method in brief: as §1
Mus musculus [8] = assay: Toxicity in Plasmodium berghei infected mouse assessed as mouse mortality level at 50 mg/kg, po dosed once daily for 4 days on 4, 24, 48 and 72 hrs post infection; format: organism-based; design: dose 50 mg/kg, route oral; settings: in vivo; method in brief: as §3
[9] = Plasma concentration in Plasmodium berghei infected mouse at 50 mg/kg, po dosed once daily for 4 days on 4, 24, 48 and 72 hrs post infection and measured 24 hrs post dose by HPLC-MS/MS method; format: ADME, organism-based; design: dose 50 mg/kg, route oral
Method in brief: (§4)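 P. berghei-infected mice (n = 3 per group) given oral doses in 70/30 Tween 80/ethanol diluted 10× with water, at 4, 24, 48 and 72 h postinfection. Plasma drug levels (ng/mL) measured at 1, 4 and 24 h after oral treatment.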

[10] = Plasma concentration in Plasmodium berghei infected mouse at 50 mg/kg, po dosed once daily for 4 days on 4, 24, 48 and 72 hrs post infection and measured 4 hrs post dose by HPLC-MS/MS method; format: ADME, organism-based; design: dose 50 mg/kg, route oral; method in brief: as §4
Plasmodium berghei [11] = assay: Antiplasmodial activity against Plasmodium berghei infected in mouse assessed as […] in mouse survival at 50 mg/kg, po dosed once daily for 4 days on 4, 24, 48 and 72 hrs post infection and measured on day 4 (reference value: 4 days); format: functional
Method in brief: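 Standard Peters 4-day test in P. berghei-infected mice (n = 3 per group), dosed orally at 4, 24, 48 and 72 h post-infection. Compound was dissolved or suspended in 70/30 Tween 80/ethanol and diluted 10× with water. Blood for parasitemia was taken on day 4 (96 h). Survival was given as mean days, with parasite-free at day 30 taken as cure. Untreated infected controls were euthanized on day 4.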

[12] = Plasma concentration in Plasmodium berghei infected mouse at 50 mg/kg, po dosed once daily for 4 days on 4, 24, 48 and 72 hrs post infection and measured 1 hr post dose by HPLC-MS/MS method; format: ADME, organism-based; design: dose 50 mg/kg, route oral; method in brief: as §4
Plasmodium berghei [13] = assay: Antiplasmodial activity against Plasmodium berghei infected in mouse assessed as reduction in parasitemia level at 50 mg/kg, po dosed once daily for 4 days on 4, 24, 48 and 72 hrs post infection and measured on day 4; format: functional
Method in brief: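 Peters 4-day test in P. berghei-infected mice, n = 3 per group. 50 mg/kg given orally once daily at 4, 24, 48 and 72 h postinfection. Dosed as a solution or suspension in 70/30 Tween 80/ethanol diluted 10× with water. Parasitemia read from blood taken on day 4 (96 h postinfection), expressed as % reduction versus an infected untreated control.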

Plasmodium falciparum [14] = assay: Gametocytocidal activity against transgenic Plasmodium falciparum NF54-pfs16-GFP late stage gametocytes at 120 uM after 72 hrs by mitotracker red CM-H2XRos dye based confocal imaging assay; format: functional; settings: NF54, 72 h; method in brief: as §1

| Compound | IC50 (Plasmodium falciparum [2]) [nM] | IC50 (Plasmodium falciparum [3]) [nM] | selectivity ratio [4] | IC50 (L6) [nM] | further results |
| --- | --- | --- | --- | --- | --- |
| N/C(CC(O)c1ccc2ccccc2c1)=N\N=C\c1ccc(F)cc1 (stereo not drawn) | 2500 | 2000 | > 149 | > 298000 | inhibition at 40 µM (Plasmodium falciparum [1]): 25% |
| N/C(CC(O)c1cccc2ccccc12)=N\N=C\c1ccccc1 (stereo not drawn) | 240 | 100 | 170 | 17000 |  |
| N/C(CC(O)c1cccc2ccccc12)=N\N=C\c1ccc(C(F)(F)F)cc1 (stereo not drawn) | 300 | 110 | 234 | 26000 |  |
| N/C(CC(O)c1cccc2ccccc12)=N\N=C\c1ccc(Cl)c(Cl)c1 (stereo not drawn) | 190 | 250 | 63 | 16000 |  |
| N/C(CC(O)c1cc2ccccc2c2ccccc12)=N\N=C\c1ccc(F)cc1 (stereo not drawn) | 11 | 8.3 | 1890 | 16000 | Activity (Mus musculus [5]): Non-toxic; Activity (Mus musculus [6]): Non-toxic; IC50 (Plasmodium falciparum [7]): 370 nM; Activity (Mus musculus [8]): Non-toxic; concentration at 24 h [9]: 86.1 ng/mL; concentration at 4 h [10]: 3100 ng/mL; MSD (Plasmodium berghei [11]): 10 days; concentration at 1 h [12]: 4690 ng/mL; inhibition in vivo at 50 mg/kg (Plasmodium berghei [13]): 99.6% |
| CCOc1cc(/C=N/N=C(\N)CC(O)c2cccc3ccccc23)ccc1O (stereo not drawn) | 450 | 250 | 17 | 4200 |  |
| COc1ccc(/C=N/N=C(\N)CC(O)c2cccc3ccccc23)cc1 (stereo not drawn) | 210 | 83 | 76 | 6300 |  |
| C[C@H]1[C@H](OC(=O)CCC(=O)O)O[C@@H]2O[C@@]3(C)CC[C@H]4[C@H](C)CC[C@@H]1[C@@]24OO3 [ARTESUNATE] | 2 |  |  | 24000 | IC50 (Plasmodium falciparum [7]): 44 nM |
| N/C(CC(O)c1cccc2ccccc12)=N\N=C\c1ccc(F)cc1F (stereo not drawn) | 190 | 190 | 22 | 4200 |  |
| N/C(CC(O)c1cccc2ccccc12)=N\N=C\c1ccco1 (stereo not drawn) | 380 | 510 | 284 | 145000 |  |
| COc1ccc(/C=N/N=C(\N)CC(O)c2ccc3ccccc3c2)cc1 (stereo not drawn) | 620 | 380 | 182 | 69000 |  |
| N/C(CC(O)c1ccc2ccccc2c1)=N\N=C\c1cccnc1 (stereo not drawn) | > 10000 | > 10000 |  |  |  |
| COc1cc([C@@H]2c3cc4c(cc3[C@H](O)[C@H]3COC(=O)[C@H]23)OCO4)cc(OC)c1OC [PODOFILOX] | 8300 | 9200 | 0.0016 | 9.7 |  |
| N/C(CC(O)c1cccc2ccccc12)=N\N=C\c1cccnc1 (stereo not drawn) | 1100 | 2700 | 8 | 22000 |  |
| N/C(=N\N=C\c1ccccc1)C(O)c1ccc2ccccc2c1 (stereo not drawn) | > 10000 | > 10000 |  |  |  |
| N/C(CC(O)c1ccc2ccccc2c1)=N\N=C\c1ccco1 (stereo not drawn) | > 10000 | > 10000 |  |  |  |

| Compound | IC50 (Plasmodium falciparum [2]) [nM] | IC50 (Plasmodium falciparum [3]) [nM] | selectivity ratio [4] | IC50 (L6) [nM] | further results |
| --- | --- | --- | --- | --- | --- |
| CCN(CC)CCCC(C)Nc1ccnc2cc(Cl)ccc12 (stereo not drawn) [CHLOROQUINE] |  |  |  | 78000 | inhibition at 120 µM (Plasmodium falciparum [14]): 44% |
| N/C(CC(O)c1cccc2ccccc12)=N\N=C\c1ccc(F)cc1 (stereo not drawn) | 200 | 60 | 321 | 19000 | IC50 (Plasmodium falciparum [7]): 780 nM; concentration at 24 h [9]: < 5 ng/mL; concentration at 4 h [10]: 145 ng/mL; MSD (Plasmodium berghei [11]): 6.7 days; concentration at 1 h [12]: 316 ng/mL; inhibition in vivo at 50 mg/kg (Plasmodium berghei [13]): 40% |
| N/C(CC(O)c1ccc2ccccc2c1)=N\N=C\c1ccc(F)cc1F (stereo not drawn) | > 10000 | 4000 | 23 | 93000 |  |
| N/C(CC(O)c1cccc2ccccc12)=N\N=C\c1ccc(F)c(F)c1 (stereo not drawn) | 550 | 180 | 95 | 17000 |  |
| Cc1ccc(/C=N/N=C(\N)CC(O)c2ccc3ccccc3c2)cc1 (stereo not drawn) | 380 | 540 | 190 | 103000 |  |
| N/C(CC(O)c1cccc2ccccc12)=N\N=C\c1cccc(Br)c1 (stereo not drawn) | 94 | 91 | 43 | 3900 |  |
| Cc1ccc(/C=N/N=C(\N)CC(O)c2cccc3ccccc23)cc1 (stereo not drawn) | 62 | 190 | 36 | 6800 |  |
| CCC/C(=N\N=C(/N)CC(O)c1cccc2ccccc12)c1ccccc1 (stereo not drawn) | 610 | 240 | 120 | 29000 |  |
| N/C(CC(O)c1cc2ccccc2c2ccccc12)=N\N=C\c1ccccc1 (stereo not drawn) | 28 | 16 | 383 | 6100 | IC50 (Plasmodium falciparum [7]): 180 nM |
| C/C(=N\N=C(/N)CC(O)c1cccc2ccccc12)c1ccc(F)cc1 (stereo not drawn) | 740 | 400 | 86 | 34000 |  |
| CCOc1cc(/C=N/N=C(\N)CC(O)c2ccc3ccccc3c2)ccc1O (stereo not drawn) | 1300 | 1100 | 71 | 78000 |  |
| N/C(=N\N=C\c1ccccc1)C(O)c1cccc2ccccc12 (stereo not drawn) | 3900 | 3000 | 100 | 300000 |  |
| O[C@@H](c1cc(C(F)(F)F)nc2c(C(F)(F)F)cccc12)[C@H]1CCCCN1 (relative stereo) [(S,R)-MEFLOQUINE] |  |  |  | 4500 | IC50 (Plasmodium falciparum [7]): 100 nM |
| N/C(CC(O)c1ccc2ccccc2c1)=N\N=C\c1ccc(Cl)c(Cl)c1 (stereo not drawn) | 700 | 1900 | 52 | 100000 |  |
| N/C(CC(O)c1ccc2ccccc2c1)=N\N=C\c1ccc(C(F)(F)F)cc1 (stereo not drawn) | > 10000 | > 10000 |  |  |  |
